ChEMBL document CHEMBL4265993, “Antibacterial Cyclic Lipopeptide Enamidonins with an Enamide-Linked Acyl Chain from a Streptomyces Species” (2018)
≈ marks a conversion by molar mass, not a printed value. Calls of active or inactive are those of the source. The rule behind the calls is not given here.

Experiments:
Format in all cases: functional
Bacillus subtilis [1] = test: Antibacterial activity against Bacillus subtilis assessed as diameter of inhibition zone after 24 hrs by disk diffusion method
Summary of the method: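 Disk diffusion. B. subtilis colonies cultured 24 h at 28 °C were suspended in sterile distilled water and inoculated onto nutrient agar. A 6 mm i.d. paper disk holding sample was placed on the plate, which was incubated 24 h at 28 °C. Read-out was the inhibition zone.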

Staphylococcus aureus [2] = test: Antibacterial activity against quinolone-resistant Staphylococcus aureus CCARM 3519 after 24 hrs by two-fold serial dilution method; conditions: CCARM 3519, 24 h
Summary of the method: (§1)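 MIC by broth microdilution. Bacteria were grown to mid-log phase in appropriate growth media and seeded into 96-well plates at 10^5 cells/mL. Compounds, with ciprofloxacin as reference, were prepared in DMSO and tested as serial 2-fold dilutions. MICs were determined in triplicate.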

Acinetobacter baumannii = test: Antibacterial activity against Acinetobacter baumannii KCTC 2508 after 24 hrs by two-fold serial dilution method; conditions: KCTC 2508, 24 h
Summary of the method: (§2)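 Broth microdilution MIC. Bacteria grown to mid-log phase in appropriate media and seeded in 96-well microtiter plates at 10^5 cells/mL. Treated with serial 2-fold dilutions of compounds prepared in DMSO, with ciprofloxacin as the reference drug. MIC determined in triplicate.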

Staphylococcus aureus [3] = test: Antibacterial activity against Staphylococcus aureus RN4220 after 24 hrs by two-fold serial dilution method; conditions: RN4220, 24 h; summary of the method: as §2
Streptococcus pneumoniae = test: Antibacterial activity against Streptococcus pneumoniae KCTC 5412 after 24 hrs by two-fold serial dilution method; conditions: KCTC 5412, 24 h; summary of the method: as §2
Staphylococcus aureus [4] = test: Antibacterial activity against quinolone-resistant Staphylococcus aureus CCARM 3505 after 24 hrs by two-fold serial dilution method; conditions: CCARM 3505, 24 h; summary of the method: as §1
Escherichia coli = test: Antibacterial activity against Escherichia coli CCARM 1356 after 24 hrs by two-fold serial dilution method; conditions: CCARM 1356, 24 h; summary of the method: as §2
Enterococcus faecalis = test: Antibacterial activity against Enterococcus faecalis KCTC 5191 after 24 hrs by two-fold serial dilution method; conditions: KCTC 5191, 24 h; summary of the method: as §2
Bacillus subtilis [5] = test: Antibacterial activity against Bacillus subtilis KCTC 1021 after 24 hrs by two-fold serial dilution method; conditions: KCTC 1021, 24 h; summary of the method: as §2
Staphylococcus aureus [6] = test: Antibacterial activity against methicillin-resistant Staphylococcus aureus CCARM 3506 after 24 hrs by two-fold serial dilution method; conditions: CCARM 3506, 24 h; summary of the method: as §1
Staphylococcus aureus [7] = test: Antibacterial activity against methicillin-resistant Staphylococcus aureus CCARM 3167 after 24 hrs by two-fold serial dilution method; conditions: CCARM 3167, 24 h; summary of the method: as §1
Pseudomonas aeruginosa = test: Antibacterial activity against Pseudomonas aeruginosa KCTC 2004 after 24 hrs by two-fold serial dilution method; conditions: KCTC 2004, 24 h; summary of the method: as §2

SMILES	Activity (Bacillus subtilis [1])	MIC (Staphylococcus aureus [2])	MIC (Acinetobacter baumannii)	MIC (Staphylococcus aureus [3])	MIC (Streptococcus pneumoniae)	MIC (Staphylococcus aureus [4])	MIC (Escherichia coli)	MIC (Enterococcus faecalis)	MIC (Bacillus subtilis [5])	MIC (Staphylococcus aureus [6])	MIC (Staphylococcus aureus [7])	MIC (Pseudomonas aeruginosa)	diameter of the inhibition zone (DIZ) (Bacillus subtilis [1])
C[C@@H](O)CC/C=C/CCC/C=C/C=C/C(=O)N/C=C/C(=O)NC[C@H]1NC(=O)[C@H](Cc2ccccc2)NC(=O)CNC(=O)[C@@H](N)CNC1=O	inactive												
C[C@@H](O)CC/C=C/CCC/C=C/C=C/C(=O)N/C=C/C(=O)NC[C@H]1NC(=O)[C@H](Cc2ccccc2)NC(=O)CN2C(=O)[C@H](CNC1=O)NC2(C)C		> 128 µg/mL	> 128 µg/mL	> 128 µg/mL	> 128 µg/mL	> 128 µg/mL	> 128 µg/mL	> 128 µg/mL	4 µg/mL (≈ 5.67 µM)	> 128 µg/mL	> 128 µg/mL	> 128 µg/mL	15 mm
CC(C)C[C@@H]1NC(=O)CNC(=O)[C@@H](N)CNC(=O)[C@@H](CNC(=O)/C=C/NC(=O)/C=C/C=C/CCC/C=C/CC[C@@H](C)O)NC1=O	inactive												
CC[C@H](C)[C@@H]1NC(=O)[C@H]([C@@H](C)O)N2C(=O)[C@H](CNC(=O)[C@@H](CNC(=O)/C=C/NC(=O)/C=C/C=C/CCC/C=C/CC[C@@H](C)O)NC1=O)NC2(C)C		32 µg/mL (≈ 44.7 µM)	> 128 µg/mL	32 µg/mL (≈ 44.7 µM)	> 128 µg/mL	32 µg/mL (≈ 44.7 µM)	> 128 µg/mL	64 µg/mL (≈ 89.4 µM)	16 µg/mL (≈ 22.3 µM)	16 µg/mL (≈ 22.3 µM)	64 µg/mL (≈ 89.4 µM)	> 128 µg/mL	13.5 mm
CC(C)C[C@@H]1NC(=O)CN2C(=O)[C@H](CNC(=O)[C@@H](CNC(=O)/C=C/NC(=O)/C=C/C=C/CCC/C=C/CC[C@@H](C)O)NC1=O)NC2(C)C		16 µg/mL (≈ 23.8 µM)	> 128 µg/mL	> 128 µg/mL	> 128 µg/mL	16 µg/mL (≈ 23.8 µM)	> 128 µg/mL	8 µg/mL (≈ 11.9 µM)	16 µg/mL (≈ 23.8 µM)	8 µg/mL (≈ 11.9 µM)	32 µg/mL (≈ 47.6 µM)	> 128 µg/mL	13.5 mm
O=C(O)c1cn(C2CC2)c2cc(N3CCNCC3)c(F)cc2c1=O [CIPROFLOXACIN]			0.25 µg/mL (≈ 0.754 µM)			32 µg/mL (≈ 96.6 µM)	64 µg/mL (≈ 193 µM)	1 µg/mL (≈ 3.02 µM)	0.0312 µg/mL (≈ 0.0943 µM)		4 µg/mL (≈ 12.1 µM)		
CC[C@H](C)[C@@H]1NC(=O)[C@H]([C@@H](C)O)NC(=O)[C@@H](N)CNC(=O)[C@@H](CNC(=O)/C=C/NC(=O)/C=C/C=C/CCC/C=C/CC[C@@H](C)O)NC1=O	inactive												
